Consider 30 compounds from PubChem BioAssay.

A short description of assay [1]: nonspecific flux increase, KCNQ1-free cells – parental CHO cells, counter-screen for KCNQ1 potentiator project (AID 493006;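 active means duplicate-averaged activation above buffer control mean plus 5 SD of those controls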;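 on activation: fluorescence ratio of max minus min over baseline after K+ and Tl+ depolarization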). Conditions: parental CHO-K1 cells, FluxOR thallium flux, at 10 µM; stronger effect = higher value. Put shortly: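 Benchmarks – buffer and R-L3 controls · Assay system – untransfected host CHO-K1 cells with FluxOR thallium dye · Measure – fluorescence change ratio scaled 0% buffer, 100% R-L3 · Technique – kinetic thallium-flux fluorescence · Timing – overnight 37 °C plating, 90 min RT dye, 20 min compound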
For orientation: Counterscreens check selectivity or assay interference.

In assay [2] the target is Potassium voltage-gated channel subfamily KQT member 1 (Homo sapiens) (UniProt P51787). The assay is described as follows: enhancement of KCNQ1 channel thallium flux – FluxOR thallium flux, CHO cells, duplicates, confirmation (AID 493007;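 active means potentiation averaged over duplicate wells exceeding buffer-only control mean by more than 3 SD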;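 on outcome: cells depolarized by a potassium plus thallium sulfate stimulus after compound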). Conditions: KCNQ1 cell line, FluxOR thallium flux fluorescence, at 10 µM; stronger effect = higher value, % of reference activator effect, buffer zero. Put shortly:
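Material: CHO cells stably expressing the KCNQ1 potassium channel / Times: dye 90 min then compound 20 min, both at room temperature / Detection: kinetic thallium influx fluorescence with FluxOR dye, 10 s baseline, 110 s post-stimulus / Benchmarks: buffer-only wells as 0% and R-L3 activator as 100% / Replicates: each compound tested in duplicate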

The target of assay [3] is Potassium voltage-gated channel subfamily KQT member 2 (Rattus norvegicus) (UniProt O88943). Put plainly: KCNQ2 thallium flux enhancement – KCNQ2-CHO-K1 cells, selectivity assay for KCNQ1 potentiator project (AID 493009).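 Further: assay conditions were tuned for KCNQ1 rather than KCNQ2 modulators; signal is max minus min fluorescence divided by baseline after thallium stimulus.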 Conditions: FluxOR thallium flux fluorescence, at 10 µM; stronger effect = higher value, scaled: buffer 0, activator control 100.
Sequence of Potassium voltage-gated channel subfamily KQT member 2 (Rattus norvegicus) (O88943 whole entry, looked up): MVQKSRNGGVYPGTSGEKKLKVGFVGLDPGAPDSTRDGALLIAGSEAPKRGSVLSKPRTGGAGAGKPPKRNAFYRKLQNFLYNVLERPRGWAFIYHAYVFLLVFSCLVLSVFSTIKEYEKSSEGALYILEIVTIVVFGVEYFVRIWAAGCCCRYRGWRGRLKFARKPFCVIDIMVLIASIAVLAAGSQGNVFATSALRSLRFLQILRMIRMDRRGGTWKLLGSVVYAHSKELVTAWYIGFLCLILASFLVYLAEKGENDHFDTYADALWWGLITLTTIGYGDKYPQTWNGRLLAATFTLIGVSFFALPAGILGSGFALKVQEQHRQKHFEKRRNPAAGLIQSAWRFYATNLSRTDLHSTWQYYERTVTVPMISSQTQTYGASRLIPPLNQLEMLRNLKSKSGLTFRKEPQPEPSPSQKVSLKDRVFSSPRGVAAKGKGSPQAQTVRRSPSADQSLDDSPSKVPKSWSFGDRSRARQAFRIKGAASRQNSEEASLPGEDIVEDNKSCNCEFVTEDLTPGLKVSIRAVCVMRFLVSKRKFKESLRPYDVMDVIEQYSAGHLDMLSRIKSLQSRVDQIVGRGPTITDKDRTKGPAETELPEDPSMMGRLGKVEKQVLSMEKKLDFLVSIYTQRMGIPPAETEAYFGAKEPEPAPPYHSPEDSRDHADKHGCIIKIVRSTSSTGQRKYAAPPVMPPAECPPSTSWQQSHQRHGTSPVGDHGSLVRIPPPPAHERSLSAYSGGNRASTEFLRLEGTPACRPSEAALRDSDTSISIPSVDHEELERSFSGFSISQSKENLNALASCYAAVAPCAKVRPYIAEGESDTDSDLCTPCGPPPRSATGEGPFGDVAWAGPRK
The target in assay [4] is Potassium voltage-gated channel subfamily KQT member 1 (Homo sapiens) (UniProt P51787). The assay is described as follows: KCNQ1 activators by electrophysiology – IonWorks patch clamp, KCNQ1-CHO cells, orthogonal assay for KCNQ1 potentiator project, confirmation (AID 493184;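 active means current rise at least 3 SD above the untreated control mean in each of two repeat wells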). Conditions: automated patch clamp current, at 10 µM; stronger effect = higher value. Put shortly: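 Probe or stimulus: depolarizing pulse to +40 mV from -90 mV; Material: CHO cells carrying KCNQ1; Compound: one dose, 10 µM final; Signal: automated voltage clamp, amphotericin B perforated patch; Read-out basis: percent current increase versus pre-compound level; Buffer or medium: pH 7.4 external bath; Replication: duplicates.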
Sequence of Potassium voltage-gated channel subfamily KQT member 1 (Homo sapiens) (P51787 whole entry, looked up): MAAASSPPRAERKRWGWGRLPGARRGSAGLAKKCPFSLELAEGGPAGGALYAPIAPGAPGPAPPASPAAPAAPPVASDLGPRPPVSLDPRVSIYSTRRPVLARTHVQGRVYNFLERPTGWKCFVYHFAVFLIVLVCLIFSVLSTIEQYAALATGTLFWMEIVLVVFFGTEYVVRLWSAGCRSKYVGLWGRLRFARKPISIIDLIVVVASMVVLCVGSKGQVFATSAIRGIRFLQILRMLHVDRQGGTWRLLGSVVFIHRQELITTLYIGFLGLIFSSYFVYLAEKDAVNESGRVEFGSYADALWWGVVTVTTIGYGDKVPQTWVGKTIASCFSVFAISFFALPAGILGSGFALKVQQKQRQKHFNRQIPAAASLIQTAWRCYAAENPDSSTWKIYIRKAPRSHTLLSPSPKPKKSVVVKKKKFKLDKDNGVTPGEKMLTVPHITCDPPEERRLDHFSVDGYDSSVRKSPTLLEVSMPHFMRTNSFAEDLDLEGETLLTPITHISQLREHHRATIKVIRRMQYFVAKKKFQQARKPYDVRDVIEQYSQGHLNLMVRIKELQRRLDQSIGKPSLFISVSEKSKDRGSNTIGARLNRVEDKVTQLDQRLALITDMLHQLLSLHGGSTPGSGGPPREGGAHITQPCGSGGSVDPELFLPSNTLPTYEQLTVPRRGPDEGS
For orientation: In patch-clamp work, channel activity is measured electrically.

Active and inactive are the calls of the source.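 How the source made its calls, unless noted: active means mean duplicate potentiation above the buffer control mean plus 5 SD of buffer wells; inactive means the rest.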

As to `Cn1c(=O)c2c3c(sc2n2c(SCC(N)=O)nnc12)CC(C(C)(C)C)CC3` (stereo not given), the outcome in assay [1], in assay [2], in assay [3] and in assay [4] was inactive.

As for `COCCCN=C1NN=C(c2cc(C)n(-c3ccccc3F)c2C)CS1`, the result in assay [1], in assay [2], in assay [3] and in assay [4] was inactive.

In the case of `COc1ccc(OCC(=O)NC(=S)Nc2ccc(N3CCOCC3)c(Cl)c2)cc1`, the activation in assay [1] was 142% (active). Besides, the potentiation in assay [2] was 33.5% (active). Also, the outcome in assay [3] and in assay [4] was inactive.

For the compound `O=C(COc1cccnc1[N+](=O)[O-])Nc1cccc(S(=O)(=O)N2CCCCC2)c1`, the result in assay [1], in assay [2], in assay [3] and in assay [4] was inactive.

For the compound `CC(=O)NC(CC(=O)O)C(=O)O` (stereo not given), the result in assay [1], in assay [2], in assay [3] and in assay [4] was inactive.

With `CC(=O)O[C@H]1CSC[C@H]1NC(=O)c1ccccc1`, the outcome in assay [1], in assay [2], in assay [3] and in assay [4] was inactive.

Turning to `Cc1ccc(C)c(NC(=S)NNC(=O)c2csc3c2CCC(C)C3)c1` (stereo not given), the activation in assay [1] is 242% (active). Further, the results for the potentiation in assay [2] and in assay [3] were 116% (active) and 322% (active), respectively. In assay [4], the outcome was inactive.

With `CCOc1ccc(NC(=S)NC(=O)c2ccco2)cc1`, the result in assay [1] and in assay [4] was inactive. Further, the potentiation in assay [2] is 29% (active); in assay [3] it was 180% (active).

Consider `CCC/C=N/NC(=O)c1[nH]c2c([N+](=O)[O-])cccc2c1C`, for which the result in assay [1], in assay [2], in assay [3] and in assay [4] was inactive.

As to `C=C(C)CNC(=S)Nc1nc2c(cc1C(=O)OCC)CCCC2`, the activation in assay [1] is 143% (active). In addition, the result in assay [2], in assay [3] and in assay [4] was inactive.

With `Oc1[nH]c2ccc(Br)cc2c1N=NC(=S)NCC1CCCO1` (stereo not given), the activation in assay [1] is 182% (active). The results for the potentiation in assay [2] and in assay [3] were 37.5% (active) and 204% (active), respectively. Further, in assay [4], the outcome was inactive.

Consider `Cc1[nH]n2c(=O)cc(C(C)(C)C)nc2c1-c1ccccc1`, for which the activation in assay [1] was 227% (active). The potentiation in assay [2] is 33.5% (active); in assay [3] it was 224% (active). In assay [4], the result was inactive.

Regarding `Cc1cc(C)n(CCNS(=O)(=O)c2ccccc2)n1`, the outcome in assay [1], in assay [2], in assay [3] and in assay [4] was inactive.

In the case of `Cc1ccc(CN2CCN(/N=C/C(Br)=C\c3ccccc3)CC2)cc1`, the result in assay [1], in assay [2], in assay [3] and in assay [4] was inactive.

Turning to `CCCC(=O)Nc1ccc(S(=O)(=O)N2CCC(c3nc4ccccc4[nH]3)CC2)cc1`, the result in assay [1], in assay [2], in assay [3] and in assay [4] was inactive.

`C[C@@H](NC(=O)OC(C)(C)C)c1nnc(S(=O)(=O)Cc2ccccc2)o1`: the result in assay [1], in assay [2] and in assay [4] was inactive. In addition, the potentiation in assay [3] was 158% (active).

With `COC(=O)CCCC[C@@H]1SC[C@@H](NC(=O)OC)[C@@H]1NC(=O)OC`, the outcome in assay [1], in assay [2], in assay [3] and in assay [4] was inactive.

Turning to `Cc1ccc(OCC(=O)NCCCNC(=O)c2ccncc2)cc1C`, the result in assay [1], in assay [2], in assay [3] and in assay [4] was inactive.

Turning to `O=P(CCCCCCCCCP(=O)(c1ccccc1)c1ccccc1)(c1ccccc1)c1ccccc1`, the activation in assay [1] was 256% (active). Besides, the figures for the potentiation in assay [2] and in assay [3] were 96.5% (active) and 327% (active), respectively. Also, the result in assay [4] was inactive.

For `O=C(N/N=C/c1c[nH]c2ccccc12)C1COc2ccccc2O1` (stereo not given), the outcome in assay [1], in assay [2], in assay [3] and in assay [4] was inactive.

For the compound `O=c1c2cc(Cl)cc(Cl)c2nc2n1CCC2`, the outcome in assay [1], in assay [2], in assay [3] and in assay [4] was inactive.

With `Cc1cccc(-n2c(C)cc(/C=N/NC(N)=S)c2C)c1`, the outcome in assay [1], in assay [2], in assay [3] and in assay [4] was inactive.

Regarding `O=C(Nc1ccc(C(=O)O)cc1)/C(=C\c1ccc2c(c1)OCO2)NC(=O)c1ccc(Br)cc1`, the outcome in assay [1], in assay [2], in assay [3] and in assay [4] was inactive.

With `Cc1cc(C)cc(-n2ccnc2SCC(=O)Nc2nccs2)c1`, the outcome in assay [1], in assay [2], in assay [3] and in assay [4] was inactive.

In the case of `Cc1ccc(C)c(SCC(=O)NC(=O)Nc2ccc3c(c2)OCCO3)c1`, the result in assay [1], in assay [2], in assay [3] and in assay [4] was inactive.

Regarding `Cc1ccc(-c2nc3c(Cl)cc(Cl)cc3c(=O)n2O)cc1`, in assay [1], the activation was 828% (active). In addition, the potentiation was 414% (active) in assay [2] and 820% (active) in assay [3]. In addition, in assay [4], the outcome was inactive.

As to `COc1ccc(C(=O)O/N=C(\N)Cc2ccc(Cl)cc2Cl)cc1OC`, the outcome in assay [1], in assay [2], in assay [3] and in assay [4] was inactive.

Consider `O=C(CCC(=O)N1CCOc2ccc(Cl)cc21)NCCN1CCOCC1`, for which the result in assay [1], in assay [2], in assay [3] and in assay [4] was inactive.

As to `COC(=O)c1c(N2C(=O)CC(Sc3ncccc3C(=O)O)C2=O)sc(C)c1C` (stereo not given), the outcome in assay [1], in assay [2], in assay [3] and in assay [4] was inactive.

For `CCn1c(SCC(=O)NC(=O)NCc2ccco2)nc2sc(C)c(C)c2c1=O`, the activation in assay [1] was 184% (active). Besides, the potentiation in assay [2] was 40.5% (active); in assay [3] it was 173% (active). In addition, the outcome in assay [4] was inactive.
